In data set [1] the test system is Trypanosoma brucei rhodesiense. As to the kind of experiment: In vitro inhibitory activity against Trypanosoma brucei rhodesiense evaluated in vitro.
Data set [2] concerns Mus musculus. Put plainly: In vivo effect on average days of survival was measured upon oral dose at 400 mg/kg in STIB900 mouse model. It counts as functional. In short, it runs like this: (§1)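 Mice infected with T. b. rhodesiense STIB900 got four daily doses: intraperitoneal for the parent amidine (4 × 10 mg/kg), oral for the prodrugs (4 × 25, 4 × 50 or 4 × 100 mg/kg/day). Read-out is mean days of survival per group, followed to 60 days.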

Data set [3] concerns Mus musculus. As to the kind of experiment: In vivo effect (cures) determined by number of mice that survived (2) and are parasite free (4) for 60 days upon oral dose, observed in STIB900 mouse model.
Data set [4] concerns Mus musculus. As to the kind of experiment: In vivo effect on average days of survival was measured upon oral dose at 200 mg/kg in STIB900 mouse model. It counts as functional. In short, it runs like this: as §1
A short description of data set [5]: Half-life in human liver microsomes was determined. It counts as ADME, Microsome. In short, it runs like this:
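Substrate at 10 µM final (from 5 mM methanol stocks) in 100 mM potassium phosphate pH 7.4 with 0.2 mg/mL pooled human liver microsomes. Preincubated 5 min, then started with 1 mM NADPH. Samples taken at 0–90 min, quenched with acetonitrile on ice, centrifuged, and supernatant analysed by HPLC-UV or LC-MS. Half-life from substrate loss.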

Data set [6] concerns Caco-2. Put plainly: Apparent permeability determined across the Caco-2 cell monolayers in both basolateral (BL) to apical (AP) directions. As to conditions: Homo sapiens. In kind it is functional, cell-based.
Data set [7] has as its system Mus musculus. Put plainly: In vivo effect (cures) determined by number of mice that survived (4) and are parasite free (4) for 60 days upon oral dose, observed in STIB900 mouse model.
The test system of data set [8] is Mus musculus. Put plainly: In vivo effect on average days of survival was measured upon oral dose at 100 mg/kg in STIB900 mouse model. In kind it is functional. In short, it runs like this:
as §1

Data set [9] relates to Mus musculus. Put plainly: In vivo effect (cures) determined by number of mice that survived (1) and are parasite free (4) for 60 days upon oral dose, observed in STIB900 mouse model.
The subject of data set [10] is Caco-2. Put plainly: Apparent permeability determined across the Caco-2 cell monolayers in both apical (AP) to basolateral (BL) directions. It counts as functional, cell-based. As to conditions: Homo sapiens.
Data set [11] has as its system Mus musculus. Put plainly: In vivo effect on average days of survival was measured upon intraperitoneal dose at 40 mg/kg in STIB900 mouse model. It counts as functional. In short, it runs like this:
as §1

The subject of data set [12] is Mus musculus. Put plainly: In vivo effect (cures) determined by number of mice that survived (0) and are parasite free (8) for 60 days upon intraperitoneal dose, observed in STIB900 mouse model. It counts as functional. In short, it runs like this:
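T. b. rhodesiense STIB900 acute infection in mice, 4 mice per group (8 in one group). Four daily doses (4 × mg/kg/day); the parent amidine was given intraperitoneally and the prodrugs orally. A cure is a mouse surviving and parasite-free at 60 days, reported as cured/treated.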

Where only a bound is given, the exact number is not on record here.

Regarding `CC(C)ONC(=N)c1ccc(-c2ccc(-c3ccc(C(=N)NOC(C)C)cc3)o2)cc1`, half-maximal inhibition in [1] (IC50) was put at 12.6 µM. The Survival days in the data set with Mus musculus [2] came to 48. In the data set on Mus musculus [3], this compound yielded a Dose of 400 mg/kg.
For the compound `CONC(=N)c1ccc(-c2ccc(-c3ccc(C(=N)NOC)cc3)o2)cc1` [PAFURAMIDINE], the Survival days in the data set with Mus musculus [4], in the data set with Mus musculus [2] and in the data set on Mus musculus [8] was >60 throughout. In data set [5], this compound came in with a half-life of 4.16 min. In data set [1], this compound returned an IC50 of 14.6 µM. For the same compound, the values for the Papp in the data set with Caco-2 [6] and in the data set on Caco-2 [10] were 3.75e-05 and 6.04e-05, respectively. In addition, the Dose in the data set with Mus musculus [7] came out at 400 mg/kg; in the data set on Mus musculus [9] it was 100 mg/kg; in the data set with Mus musculus [3] it was 200 mg/kg.
`CCCONC(=N)c1ccc(-c2ccc(-c3ccc(C(=N)NOCCC)cc3)o2)cc1`: the half-life in data set [5] stood at 60 min. Further, the IC50 in data set [1] was found to be 0.472 µM. Moreover, in the data set on Mus musculus [2], the Survival days is on record as >47.5. In the data set on Mus musculus [9], the Dose was 400 mg/kg.
`N=C(NO)c1ccc(-c2ccc(-c3ccc(/C(N)=N\O)cc3)o2)cc1` showed an IC50 in data set [1] of 66.4 µM. The same compound yielded a Survival days with Mus musculus [2] of 50.
On to `CCCCONC(=N)c1ccc(-c2ccc(-c3ccc(C(=N)NOCCCC)cc3)o2)cc1`, for which inhibition in [1] was half-maximal at 1.9 µM (IC50). For the same compound, the Survival days with Mus musculus [2] was 9.
On to `N=C(N)c1ccc(-c2ccc(-c3ccc(C(=N)N)cc3)o2)cc1` [FURAMIDINE], for which the Survival days in the data set on Mus musculus [11] is recorded as >46. For the same compound, in [1], the IC50 was determined as 0.0045 µM. Further, the Papp was 8.5e-07 in the data set on Caco-2 [6] and 3.8e-07 with Caco-2 [10]. In the data set on Mus musculus [12], this compound returned a Dose of 40 mg/kg.
In turn, `CCONC(=N)c1ccc(-c2ccc(-c3ccc(C(=N)NOCC)cc3)o2)cc1` came in with a half-life in data set [5] of 32 min. Also, in data set [1], inhibition was half-maximal at 0.645 µM (IC50). Besides, the values for the Papp in the data set with Caco-2 [6] and in the data set with Caco-2 [10] were 3.7e-06 and 5.9e-06, respectively. For the same compound, the figures for the Survival days in the data set with Mus musculus [2] and in the data set with Mus musculus [8] were >60 and 32, respectively. The Dose in the data set with Mus musculus [7] came out at 400 mg/kg.
In data set [1], `CCCCCCONC(=N)c1ccc(-c2ccc(-c3ccc(C(=N)NOCCCCCC)cc3)o2)cc1` registered an IC50 of 5.7 µM. Moreover, the Survival days in the data set on Mus musculus [2] is 6.

Source of the values: ChEMBL document CHEMBL1137987, “O-alkoxyamidine prodrugs of furamidine: in vitro transport and microsomal metabolism as indicators of in vivo efficacy in a mouse model of Trypanosoma brucei rhodesiense infection” (J Med Chem, 2004).
